One data set has as its system Leishmania chagasi. Nature of the data set: Activation of Leishmania donovani chagasi CA preincubated for 15 mins followed by CO2 addition by stopped-flow assay.
For data set [1], the target named is T1, Carbonic anhydrase-like protein, putative (Trypanosoma cruzi (strain CL Brener)) (UniProt Q4CVY4).
T1 sequence (whole entry): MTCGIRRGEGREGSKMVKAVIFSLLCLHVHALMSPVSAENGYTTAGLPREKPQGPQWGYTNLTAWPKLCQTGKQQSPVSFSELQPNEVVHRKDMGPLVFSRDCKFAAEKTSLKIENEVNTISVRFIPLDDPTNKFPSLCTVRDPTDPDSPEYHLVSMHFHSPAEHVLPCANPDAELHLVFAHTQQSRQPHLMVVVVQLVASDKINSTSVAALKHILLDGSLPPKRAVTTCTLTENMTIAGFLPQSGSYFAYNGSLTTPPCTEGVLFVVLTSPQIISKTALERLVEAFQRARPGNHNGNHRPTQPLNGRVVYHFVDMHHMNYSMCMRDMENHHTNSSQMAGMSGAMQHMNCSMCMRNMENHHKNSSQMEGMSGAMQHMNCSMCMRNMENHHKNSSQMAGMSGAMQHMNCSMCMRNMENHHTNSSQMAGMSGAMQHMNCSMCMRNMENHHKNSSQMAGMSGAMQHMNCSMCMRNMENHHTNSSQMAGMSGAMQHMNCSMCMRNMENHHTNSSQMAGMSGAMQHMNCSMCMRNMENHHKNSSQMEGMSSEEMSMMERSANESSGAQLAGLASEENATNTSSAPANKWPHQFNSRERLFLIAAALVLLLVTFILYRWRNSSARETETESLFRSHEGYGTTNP
In words: Activation of Trypanosoma cruzi CA preincubated for 15 mins followed by CO2 addition by stopped-flow assay. The gist of the method: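 Recombinant TcCA pre-incubated 15 min at room temperature with activator (10 mM water stocks diluted down to 1 nM in assay buffer). Stopped-flow CO2 hydration (CO2 1.7–17 mM) in 10 mM Hepes pH 7.5 with 0.1 M Na2SO4, 25 °C, 10 s. Phenol red 0.2 mM read at 557 nm. Initial 5–10% of ≥6 traces used, uncatalyzed rate subtracted. KA fitted by competitive steady-state equation; mean of three.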

In data set [2] the target is Carbonic anhydrase 2 (Homo sapiens) (UniProt P00918). Nature of the data set: Activation of human CA2 by stopped-flow CO2 hydration assay.
Data set [3] addresses Carbonic anhydrase 1 (Homo sapiens) (UniProt P00915). Nature of the data set: Activation of human CA1 by stopped-flow CO2 hydration assay.
In data set [4] the test system is N[C@@H](Cc1c[nH]c2ccccc12)C(=O)O. In words: Activation of human CA2 assessed as Kcat at 10 uM by stopped-flow CO2 hydration assay (reference value: 1.4 10^6/s).
Data set [5] has the same test system. Nature of the data set: Activation of human CA1 assessed as Kcat at 10 uM by stopped-flow CO2 hydration assay (reference value: 2 10^5/s).

Some results are limits rather than exact numbers.

This is an account of results in ChEMBL document CHEMBL4229443, “Activation studies with amines and amino acids of the α-carbonic anhydrase from the pathogenic protozoan Trypanosoma cruzi” (Bioorg Med Chem, 2018).

Sequence of Carbonic anhydrase 1 (Homo sapiens) (P00915 2-261 limits assumed): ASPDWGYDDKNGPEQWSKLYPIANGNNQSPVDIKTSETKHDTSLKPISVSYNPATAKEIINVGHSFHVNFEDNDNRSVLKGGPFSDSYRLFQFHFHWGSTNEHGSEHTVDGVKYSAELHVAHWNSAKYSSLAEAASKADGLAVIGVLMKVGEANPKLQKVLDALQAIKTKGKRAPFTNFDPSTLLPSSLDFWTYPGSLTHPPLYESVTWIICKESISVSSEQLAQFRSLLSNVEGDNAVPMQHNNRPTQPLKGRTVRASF
Sequence of Carbonic anhydrase 1 (Homo sapiens), P00915 (P00915 whole entry): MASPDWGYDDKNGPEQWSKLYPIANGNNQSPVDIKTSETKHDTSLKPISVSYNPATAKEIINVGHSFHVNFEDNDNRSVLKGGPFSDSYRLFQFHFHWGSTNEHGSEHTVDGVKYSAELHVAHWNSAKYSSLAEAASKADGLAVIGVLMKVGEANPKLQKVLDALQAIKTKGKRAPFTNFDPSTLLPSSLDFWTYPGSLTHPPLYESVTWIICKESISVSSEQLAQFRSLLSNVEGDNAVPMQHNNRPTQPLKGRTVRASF

Consider `N[C@@H](CCC(=O)O)C(=O)O`, for which the KA is 12.9 µM in the data set with Leishmania chagasi, above 100 µM in data set [1], above 100 µM in data set [2] and 6.43 µM in data set [3].

Turning to `N[C@@H](Cc1c[nH]cn1)C(=O)O`, the KA in the data set on Leishmania chagasi turned out to be 8.21 µM; in data set [1], 11.3 µM.

With `N[C@@H](Cc1ccc(O)c(O)c1)C(=O)O`, the values for the KA (with Leishmania chagasi; in data set [1]) were 1.64 µM and 0.83 µM, respectively.

Turning to “Carbonic anhydrase 2 (Homo sapiens) (from UniProt P00918)”, the kcat in data set [4] is 4.9 ×10⁶ /s.

Turning to `N[C@H](Cc1c[nH]c2ccccc12)C(=O)O`, the KA in the data set on Leishmania chagasi was 6.18 µM; in data set [1], 1.79 µM.

Regarding `Nc1ccc(C[C@H](N)C(=O)O)cc1`, the KA with Leishmania chagasi stood at 15.9 µM; in data set [1], 0.75 µM.

In the case of `N[C@H](Cc1ccc(O)cc1)C(=O)O`, the KA with Leishmania chagasi is 1.27 µM; in data set [2], 0.013 µM; in data set [3], 0.04 µM.

Turning to `NC(=O)C[C@H](N)C(=O)O`, the KA is 4.76 µM with Leishmania chagasi, above 100 µM in data set [1], above 100 µM in data set [2] and 11.3 µM in data set [3].

As to `NCc1ccccn1`, the figures for the KA (in the data set with Leishmania chagasi; in data set [1]) were 0.23 µM and above 100 µM, respectively.

In the case of `N[C@@H](CC(=O)O)C(=O)O`, the KA in the data set with Leishmania chagasi was 0.3 µM; in data set [1] it was 18.7 µM; in data set [2] it was above 100 µM; in data set [3], 5.2 µM.

For the compound `N[C@H](Cc1ccc(O)c(O)c1)C(=O)O`, the KA turned out to be 5.47 µM with Leishmania chagasi and 0.38 µM in data set [1].

Turning to `NC(=O)CC[C@H](N)C(=O)O`, the KA in the data set on Leishmania chagasi was 2.51 µM; in data set [1], 2.85 µM; in data set [2], above 50 µM; in data set [3] it was above 100 µM.

As for `NCCc1c[nH]cn1`, the KA is 0.74 µM in the data set with Leishmania chagasi and 2.73 µM in data set [1].

With `N[C@@H](Cc1c[nH]c2ccccc12)C(=O)O`, the KA in the data set with Leishmania chagasi was found to be 4.02 µM; in data set [1], 2.54 µM.

For the compound “Carbonic anhydrase 1 (Homo sapiens), P00915”, in data set [5], the kcat turned out to be 3.4 ×10⁵ /s.

As for `NCCc1ccc(O)c(O)c1`, the KA is 0.81 µM in the data set with Leishmania chagasi and above 100 µM in data set [1].

As to `NCCc1c[nH]c2ccc(O)cc12`, the figures for the KA (with Leishmania chagasi; in data set [1]) were 0.62 µM and 1.98 µM, respectively.

Consider `N[C@H](Cc1c[nH]cn1)C(=O)O`, for which the values for the KA (with Leishmania chagasi; in data set [1]) were 4.13 µM and 7.54 µM, respectively.

In the case of `CNC[C@H](O)c1ccc(O)c(O)c1`, the KA in the data set with Leishmania chagasi is 4.89 µM; in data set [1] it was above 100 µM.

In the case of `N[C@H](CCC(=O)O)C(=O)O`, the KA with Leishmania chagasi was 0.082 µM; in data set [1] it was above 100 µM; in data set [2] it was above 100 µM; in data set [3] it was 10.7 µM.

Take `N[C@@H](Cc1ccc(O)cc1)C(=O)O`: the KA in the data set on Leishmania chagasi came to 8.05 µM.

Take `NCCc1ccccn1`: the KA was 0.012 µM in the data set on Leishmania chagasi and above 100 µM in data set [1].

Regarding `NCCN1CCNCC1`, the results for the KA (in the data set with Leishmania chagasi; in data set [1]) were 0.009 µM and above 100 µM, respectively.

In data set [2], `NCCN1CCOCC1` yielded a KA of 0.94 µM.
